From ChEMBL document CHEMBL1143402 (PLoS Med, 2006)

Columns and labels:
[1] = system: Mycobacterium tuberculosis; assay: Inhibition of fatty acid synthesis in Mycobacterium bovis BCG after 60 mins; assay type: functional, organism-based; details: variant bovis BCG, 1 h
Outline: (§1)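 M. bovis BCG culture incubated with compound or DMSO plus 2-^14C acetate at 37 °C for 60 min. Cells saponified with KOH/methanol, acid-extracted into hexane, methyl-esterified. Fatty and mycolic acid subclasses separated by two-solvent TLC (n = 3) and quantified by phosphorimaging as % of control.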

[2] = system: Mycobacterium tuberculosis; assay: Inhibition of alpha-mycolic acid synthesis in Mycobacterium bovis BCG after 60 mins; assay type: functional, organism-based; details: variant bovis BCG, 1 h; outline: as §1

Row | SMILES | IC50 [1] | IC50 [2]
1 | C[C@]1(COc2ccc(N3CCC(Oc4ccc(OC(F)(F)F)cc4)CC3)cc2)Cn2cc([N+](=O)[O-])nc2O1 | > 0.25 µg/mL | > 0.25 µg/mL
2 | NNC(=O)c1ccncc1 [ISONIAZID] | > 4 µg/mL | –
